Tests used:
[1] = system: formalin-induced nocifensive behavior; test: Formalin-induced pain behavior in mice; type: in vivo, mouse; settings: formalin test, antagonist 1 mg-kg^-1, i.p.
How it was run: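 Mice get intraplantar 5% formalin (20 μL). Nocifensive behaviour is scored in phase I (0–5 min) and phase II (5–45 min). Test compound is given i.p. at 0.01–1 mg-kg−1. In the antagonism arm, CB1, CB2 and TRPV-1 antagonists are each given at 1 mg-kg−1 i.p. Six mice per group; mean±SEM; two-way ANOVA with Bonferroni versus vehicle-injected controls.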

[2] = target: T1, FLAT-expressing Hek293 cells (Rattus norvegicus, UniProt P97612, DEL9-76); test: [3H]-anandamide accumulation in FLAT-expressing Hek293 cells; type: cell-based
T1 sequence (P97612 with tags, fused parts or gaps DEL9-76): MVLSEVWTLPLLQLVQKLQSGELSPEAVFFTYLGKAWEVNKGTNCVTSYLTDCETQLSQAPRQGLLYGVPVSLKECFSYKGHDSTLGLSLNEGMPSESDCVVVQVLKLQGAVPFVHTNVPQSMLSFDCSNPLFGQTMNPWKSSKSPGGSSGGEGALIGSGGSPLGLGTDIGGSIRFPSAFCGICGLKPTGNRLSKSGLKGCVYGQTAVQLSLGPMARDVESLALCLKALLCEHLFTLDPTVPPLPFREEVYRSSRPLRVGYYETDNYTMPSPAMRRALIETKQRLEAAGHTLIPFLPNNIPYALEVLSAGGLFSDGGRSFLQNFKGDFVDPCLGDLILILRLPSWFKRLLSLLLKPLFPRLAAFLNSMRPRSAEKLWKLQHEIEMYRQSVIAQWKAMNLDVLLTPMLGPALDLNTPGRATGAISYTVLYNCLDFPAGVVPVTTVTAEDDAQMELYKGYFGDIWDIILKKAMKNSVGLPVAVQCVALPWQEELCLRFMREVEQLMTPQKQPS

## Cc1c(C(=O)NN2CCCCC2)nn(-c2ccc(Cl)cc2Cl)c1-c1ccc(I)cc1 [AM251]
[1]
  effect of antagonist on antinociceptive actions of systemic ARN272: suppressed

## CCCCCC=CCC=CCC=CCC=CCCCC(=O)Nc1ccc(O)cc1 [AM404, N-(4-hydroxyphenyl)-eicosa-5,8,11,14-tetraenamide]
[2]
  IC50: 4 µM

## COc1ccc(C(=O)c2c(C)n(CCN3CCOCC3)c3cc(I)ccc23)cc1 [AM630]
[1]
  effect of antagonist on antinociceptive actions of systemic ARN272: ineffective

## CC(C)(C)c1ccc(/C=C/C(=O)Nc2ccc3c(c2)OCCO3)cc1 [AMG9810]
[1]
  effect of antagonist on antinociceptive actions of systemic ARN272: ineffective

## CCCCCCCC/C=C\CCCCCCCC(=O)N[C@H](CO)Cc1ccc(O)cc1 [OMDM-1]
[2]; FLAT-expressing Hek293 cells
  effect on [3H]-anandamide accumulation: prevented

## CCCCC/C=C\C/C=C\C/C=C\C/C=C\CCCC(=O)NCc1ccoc1 [UCM707]
[2]; FLAT-expressing Hek293 cells
  effect on [3H]-anandamide accumulation: prevented

## CCCCC/C=C\C/C=C\C/C=C\C/C=C\CCCC(=O)Nc1ccc(O)cc1C [VDM11]
[2]; FLAT-expressing Hek293 cells
  effect on [3H]-anandamide accumulation: prevented

## CCCCC/C=C\C/C=C\C/C=C\C/C=C\CCCC(=O)NCCO [anandamide, N-arachidonoylethanolamine]
[2]; non-radioactive anandamide 100 μM
  effect on [3H]-anandamide accumulation: prevented
